SENP7 block – SENP7 protease inhibitors, primary screen, biochemical, luminescence, uHTS; Sentrin-specific protease 7 (Homo sapiens), Q9BQF6; recombinant SENP7, Z-RLRGG-aminoluciferin luminescence, 40 min; inhibition, % at 5 µM; hit rate 1.5% among 330,000; AID 434973, 2010;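 active means inhibition above about 50% at the single test dose, limit read from the data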;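 further: plate controls were DMSO with enzyme for no effect and no enzyme buffer wells for full effect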
Target sequence (Q9BQF6 706-1050 limits assumed): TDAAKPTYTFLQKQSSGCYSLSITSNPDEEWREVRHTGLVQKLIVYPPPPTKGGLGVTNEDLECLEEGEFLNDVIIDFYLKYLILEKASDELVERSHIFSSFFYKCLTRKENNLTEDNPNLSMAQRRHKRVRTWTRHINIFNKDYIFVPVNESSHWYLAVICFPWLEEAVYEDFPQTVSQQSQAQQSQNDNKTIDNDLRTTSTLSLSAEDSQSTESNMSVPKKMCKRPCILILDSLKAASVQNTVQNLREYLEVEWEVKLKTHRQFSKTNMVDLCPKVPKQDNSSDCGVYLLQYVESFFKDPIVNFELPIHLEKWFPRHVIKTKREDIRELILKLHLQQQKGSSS
SENP8 block-1 – human SENP8 protease inhibitors, primary screen, biochemical, fluorescence, Nedd8 protein substrate, uHTS | Sentrin-specific protease 8 (Homo sapiens), Q96LD8 | recombinant SENP8 | inhibition, % at 20 µM | hit rate 0.64% among 360,000; in the data active means inhibition mostly above about 40%, no sharp cut-off; inactive means mostly below about 27%
Target sequence (Q96LD8 whole entry, looked up): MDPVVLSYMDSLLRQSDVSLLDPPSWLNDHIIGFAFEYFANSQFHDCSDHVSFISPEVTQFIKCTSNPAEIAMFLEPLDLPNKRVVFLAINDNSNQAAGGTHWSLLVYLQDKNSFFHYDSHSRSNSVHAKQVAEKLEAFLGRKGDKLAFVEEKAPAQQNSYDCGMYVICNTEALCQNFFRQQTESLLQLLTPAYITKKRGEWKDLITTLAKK
SENP1 inh – human SENP1 catalytic domain inhibitors, primary screen, biochemical, FRET, uHTS; recombinant SENP1 catalytic domain, CyPet-SUMO1-YPet FRET cleavage; Sentrin-specific protease 1 (Homo sapiens), Q9P0U3; AID 624204, 2012; hit rate 0.21% among 360,000; inhibition, % at 10 µM;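 active means inhibition at least 30% at 10 µM, raw YFP signal under a set limit, fluorescence ratio 0.5 to 1.5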;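 further: 0% = enzyme with DMSO and 100% = no enzyme wells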
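System: Recombinant human SENP1 catalytic domain, His6-tagged | Incubation: Enzyme reaction for 50 min at room temperature, dark | Medium: Tris pH 8 with BME, BSA, NP40 and catalase | Also added: 25 nM SUMO1 FRET substrate | Compound: 10 µM single point, 0.5% DMSO | Measured by: FRET fluorescence in CFP and YFP emission channels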
SENP8 block-2 – SENP8 protease inhibitors, primary screen, biochemical, luminescence; purified SENP8, Z-RLRGG-aminoluciferin cleavage; inhibition, % at 10 µM; hit rate 1.2% among 330,000; AID 2540, 2010; in the data active means inhibition above about 50%
SENP6 inh – SENP6 protease inhibitors, primary screen, biochemical, luminescence, uHTS. Recombinant SENP6 catalytic domain, aminoluciferin luminescence. AID 2599, 2010. inhibition, % at 10 µM. hit rate 1.8% among 330,000. Sentrin-specific protease 6 (Homo sapiens), Q9GZR1;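 active means inhibition above about 50% at the single tested dose, limit read from the data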;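 further: plate controls were DMSO wells with enzyme for no effect and DMSO wells lacking enzyme for full effect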
SENP8 confirm – SENP8 protease inhibitors, retest, confirmation, biochemical, luminescence, single concentration; shares compounds with SENP7 block; Recombinant SENP8, Z-RLRGG-aminoluciferin luminescence, 60 min; inhibition, % at 12.5 µM; hit rate 40% among 6,200; AID 488912, 2010;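 active means mean inhibition across replicates above about 50%, limit read from the data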
SENP6 confirm – SENP6 protease inhibitors, confirmation, biochemical, luminescence, single concentration; inhibition, % at 12.5 µM; hit rate 58% among 6,200; recombinant SENP6, Z-RLRGG-aminoluciferin luminescence; shares compounds with SENP7 block
SENP7 confirm – SENP7 protease inhibitors, retest, confirmation, biochemical, luminescence, single concentration | AID 488917, 2010 | hit rate 69% among 6,200 | inhibition, % at 12.5 µM | recombinant SENP7, Z-RLRGG-aminoluciferin luminescence, 40 min | shares compounds with SENP7 block
Casp3 SENP sel – caspase-3 protease inhibitors, confirmation, selectivity assay for SENP inhibitor project, biochemical, single concentration; shares compounds with SENP7 block; inhibition, % at 12.5 µM; purified caspase-3, Z-DEVD-aminoluciferin luminescence, 60 min; hit rate 60% among 6,200;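 active means mean inhibition above about 50%, limit read from the data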;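 further: plate controls were enzyme with DMSO for no effect and wells without caspase-3 for full effect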
SENP luc ctr – interferes with luciferase luminescence in SENP counter-screen. shares compounds with SENP7 block. Pre-incubated SENP8/Z-RLRGG-aminoluciferin, luciferase luminescence interference. inhibition, % at 12.5 µM. hit rate 39% among 6,200;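 active means mean inhibition above about 50% when retested at one dose, limit read from the data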;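 further: plate controls were DMSO wells with completed reaction for no effect and substrate without enzyme for full effect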
Active calls of the source: *. The list is not random: actives were taken first. Their share in the collection is about 2.5%.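 How the source made its calls, unless noted: active means mean inhibition above about 50% in the one-dose retest (limit read from the data); inactive means the rest.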

Cc1ccc(Nc2nc(N)c3ccccc3n2)cc1Cl was read as SENP7 block 98.2*, SENP8 block-1 -288.6, SENP1 inh -2.7, SENP8 block-2 96.6*, SENP6 inh 97.1*, SENP8 confirm 98.8*, SENP6 confirm 99.7*, SENP7 confirm 103.3*, Casp3 SENP sel 93.4* and SENP luc ctr 85.4*.
For CCC1CCCCN1C(=O)Nc1cc(Cl)ccc1OC (stereo not given) the results were SENP7 block -0.9, SENP8 block-1 26.9, SENP1 inh 0.2, SENP8 block-2 0.2 and SENP6 inh -5.2.
CCN(CC)CC(=O)Nc1ccc(-c2nc3cc(NC(=O)CN(CC)CC)ccc3o2)cc1 was read as SENP7 block -0.7, SENP8 block-1 -481.5, SENP1 inh 2.4, SENP8 block-2 -2.0 and SENP6 inh -10.4.
CCCn1nc(C(=O)Nc2cc(OCC)c(N3CCOCC3)cc2OCC)c2ccccc2c1=O was read as SENP8 block-1 25.1 and SENP1 inh 1.7.
Screening Oc1ccc(/C=C/c2ccc3cccc(O)c3n2)cc1Br returned SENP7 block 87.9*, SENP8 block-1 -107.3, SENP1 inh -24.0, SENP8 block-2 92.1*, SENP6 inh 96.8*, SENP8 confirm 97.6*, SENP6 confirm 98.2*, SENP7 confirm 101.6*, Casp3 SENP sel 83.8* and SENP luc ctr 94.3*.
Cc1ccc(/C=N/Nc2nc3ccccc3s2)o1 was read as SENP7 block 82.6*, SENP8 block-1 -76.4, SENP1 inh -23.5, SENP8 block-2 90.1*, SENP6 inh 96.7*, SENP8 confirm 83.5*, SENP6 confirm 84.1*, SENP7 confirm 98.7*, Casp3 SENP sel 81.1* and SENP luc ctr 47.5.
For c1ccc(Nc2nnc(-c3cccnc3)s2)cc1 the results were SENP7 block 86.9*, SENP8 block-1 -308.0, SENP1 inh 2.9, SENP8 block-2 72.4*, SENP6 inh 80.4*, SENP8 confirm 8.8, SENP6 confirm 14.3, SENP7 confirm 12.8, Casp3 SENP sel 26.7 and SENP luc ctr 28.6.
Screening COc1ccc(-c2csc(-n3cccn3)n2)cc1 returned SENP7 block 80.3*, SENP8 block-1 8.6, SENP1 inh 1.2, SENP8 block-2 72.4*, SENP6 inh 81.4*, SENP8 confirm 10.5, SENP6 confirm 78.7*, SENP7 confirm 96.2*, Casp3 SENP sel 65.3* and SENP luc ctr 68.6*.
COc1ccc(N=Cc2sc(O)c3ccccc23)cc1 was read as SENP7 block 69.8*, SENP8 block-1 -2.8, SENP1 inh -20.0, SENP8 block-2 79.2*, SENP6 inh 61.5*, SENP8 confirm 92.9*, SENP6 confirm 92.2*, SENP7 confirm 99.9*, Casp3 SENP sel 73.2* and SENP luc ctr 81.4*.
For Cc1c(Cl)cccc1NC(=O)CNC(=O)C1CCN(C(=O)Nc2ccccc2)CC1 the results were SENP7 block -3.5, SENP8 block-1 4.5, SENP1 inh -0.5, SENP8 block-2 2.8 and SENP6 inh -1.9.
N#Cc1ccsc1NC(=O)CSc1nncs1 was read as SENP7 block 97.2*, SENP8 block-1 -3.6, SENP1 inh 13.7, SENP8 block-2 95.2*, SENP6 inh 94.7*, SENP8 confirm 96.7*, SENP6 confirm 97.4*, SENP7 confirm 102.0*, Casp3 SENP sel 98.5* and SENP luc ctr 83.5*.
`CC(=O)c1cc2ccc(O)cc2oc1=O` gave SENP7 block 18.4, SENP8 block-1 -422.3, SENP1 inh -33.8, SENP8 block-2 4.2 and SENP6 inh 13.6.
COc1ccc(-c2nc(CCl)cs2)cc1 was read as SENP7 block 8.1, SENP8 block-1 -34.7, SENP1 inh 2.2, SENP8 block-2 26.9 and SENP6 inh 21.3.
`Cc1ccc(S(=O)(=O)/N=C2\C=C(Nc3ccc(O)cc3)C(=O)c3ccccc32)cc1` gave SENP7 block 63.7*, SENP8 block-1 80.0*, SENP1 inh 1.7, SENP8 block-2 89.8*, SENP6 inh 83.9*, SENP8 confirm 90.3*, SENP6 confirm 95.0*, SENP7 confirm 85.7*, Casp3 SENP sel 93.8* and SENP luc ctr 8.8.
CC1CCCN(C(=O)c2cc(S(=O)(=O)N3CCCCC3)c[nH]2)C1 (stereo not given) was read as SENP7 block -3.5, SENP8 block-1 27.3, SENP1 inh -1.1, SENP8 block-2 0.0 and SENP6 inh -9.3.
For COc1ccc(OCc2ccc(C(=O)O)cc2)cc1 the results were SENP7 block 68.0*, SENP8 block-1 30.7, SENP1 inh 1.5, SENP8 block-2 51.1*, SENP6 inh 83.9*, SENP8 confirm 81.3*, SENP6 confirm 75.7*, SENP7 confirm 94.4*, Casp3 SENP sel 62.3* and SENP luc ctr 78.0*.
O=C(O)c1cccc(N/N=C/c2cc(Br)cc(Br)c2O)c1 was read as SENP7 block 1.7, SENP8 block-1 -2.9, SENP1 inh -82.6, SENP8 block-2 73.8*, SENP6 inh 76.8*, SENP8 confirm 39.0, SENP6 confirm 90.0*, SENP7 confirm 95.2*, Casp3 SENP sel 4.7 and SENP luc ctr 77.0*.
Screening CC(C)(C)NCCCCOc1ccccc1F returned SENP7 block 84.2*, SENP8 block-1 5.5, SENP1 inh -0.5, SENP8 block-2 -3.9, SENP6 inh 5.5, SENP8 confirm 16.2, SENP6 confirm 0.5, SENP7 confirm -2.9, Casp3 SENP sel -1.3 and SENP luc ctr -3.3.
Cc1cccc(N2CCN(C(=O)c3ccc4c(c3)CCN4S(C)(=O)=O)CC2)c1C was read as SENP7 block -3.4, SENP8 block-1 1.4, SENP1 inh 2.4, SENP8 block-2 0.3 and SENP6 inh -5.7.
